Here are results for 38 molecules from ChEMBL document CHEMBL4513216, “Probing the Open Global Health Chemical Diversity Library for Multistage-Active Starting Points for Next-Generation Antimalarials” (ACS Infect Dis, 2020).

The series is described as follows: Toxicity liver stage against HepG2, at 10uM. The series is classed as cell-based. Details: test concentration 10 uM, cell line HepG2-A16-CD81EGFP. As to conditions: human, HepG2-A16-CD81EGFP cells; read-out: INHIBITION
An outline of the steps:
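Uninfected HepG2-A16-CD81EGFP cells, 3 × 10^3 per well, 1536-well, plated on prespotted compound at 10 μM final, parasite-free screening media added to match infected plates; puromycin 10 μM positive, DMSO 0.5% negative; run in parallel with 48 h PbLuc assay at 37 °C, 5% CO2; viability by CellTiter-Glo luminescence, normalized to controls.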
As to `Cc1cc(C(=O)N2CCN(c3nc4c(C(C)C)cccc4s3)CC2)on1`, the cytotoxicity at 10 µM was determined as 6.64%.

Take `Cc1nc(-n2nc(C3CC3)cc2NC(=O)C(C)C)[nH]c(=O)c1C`: the cytotoxicity at 10 µM was 54.5%.

Take `CC(=O)N(C)CC(=O)Nc1cnc(-n2ccnc2C)nc1`: the cytotoxicity at 10 µM came out at 3.86%.

Regarding `O=C(NC1CC1)c1cnc(-c2noc3cc(N4CCCCC4)ccc23)s1`, the cytotoxicity at 10 µM was 46%.

Consider `Cc1ccc(Oc2cc(F)ccc2O[C@@H]2CCC[C@@H](N)[C@H]2O)cc1`, for which the cytotoxicity at 10 µM is -3.89%.

Regarding `COc1ccc(CN2CCc3nc4ccsc4c(=O)n3CC2)c(C)c1C`, the cytotoxicity at 10 µM came out at 67.3%.

Regarding `Cc1ccc(S(=O)(=O)N2C[C@H]3C[C@H](NC(=O)c4ccccn4)[C@H]3C2)cc1`, the cytotoxicity at 10 µM turned out to be 64.3%.

On to `Cc1ccc([C@]2(O)CC[C@H]3CN(Cc4ccc(Cl)cc4Cl)C[C@H]32)nc1`, for which the cytotoxicity at 10 µM is 8.32%.

As for `CN(C)S(=O)(=O)N1CCC(c2cccc(Cc3ccccc3Cl)n2)CC1`, the cytotoxicity at 10 µM stood at 55.9%.

For `Cc1nccn1-c1cccc(N2CCC(OCC3CCCCO3)CC2)n1` (stereo not drawn), the cytotoxicity at 10 µM turned out to be 11.3%.

With `COC(=O)CCN(C)C(=O)c1csc(Cc2ccccc2F)n1`, the cytotoxicity at 10 µM was found to be 9.38%.

On to `Cc1csc(N2CCCN(c3cc(C)nc(C)c3C#N)CC2)n1`, for which the cytotoxicity at 10 µM worked out at 22.6%.

`CC(C(=O)Nc1sccc1C(N)=O)N(C)CCOc1ccccc1` (stereo not drawn): the cytotoxicity at 10 µM came out at 2.59%.

Consider `CCCS(=O)(=O)CC(=O)N1CCCC1c1noc(C2CC2)n1` (stereo not drawn), for which the cytotoxicity at 10 µM was determined as 3.34%.

On to `COCCN1CCN(CCS(=O)(=O)c2cccc(OC)c2)CC1`, for which the cytotoxicity at 10 µM was -1.33%.

As for `C=C(C)CN1CCC(NC(=O)NCCc2ccccc2OC)CC1`, the cytotoxicity at 10 µM was determined as 14.2%.

As to `Cc1nc(C)n(CC2CCCN2CC(=O)NCCc2ccsc2)n1` (stereo not drawn), the cytotoxicity at 10 µM is 0.932%.

For the molecule `COC(=O)c1sc(NCc2ccc(N3CCC(O)CC3)c(F)c2)nc1Cl`, the cytotoxicity at 10 µM was 44.5%.

For the molecule `CN1CCOC(C(=O)Nc2ccc3c(c2)nc(C(C)(C)C)n3C)C1` (stereo not drawn), the cytotoxicity at 10 µM is -1.8%.

As for `CCc1nc(CN2CCN(c3ncnc4cc(F)ccc34)CC2)no1`, the cytotoxicity at 10 µM was 41.5%.

In the case of `Cc1ccccc1OC1CN(Cc2c(C)nc3ccccn23)C1`, the cytotoxicity at 10 µM came out at 43.3%.

With `CN(Cc1cccc(-n2cccn2)c1)c1cc(N2CCCC2)nc(N)n1`, the cytotoxicity at 10 µM is 51.6%.

As for `O=S1(=O)CCC(CNc2cc(-c3ccccc3)nc3ccnn23)C1` (stereo not drawn), the cytotoxicity at 10 µM was found to be 61.2%.

As for `Cc1[nH]c2ccc(Cl)cc2c1CCNc1ncnc2c1CCNC2`, the cytotoxicity at 10 µM worked out at 22.4%.

On to `COc1cc(Oc2ccc(C(F)(F)F)cn2)ccc1CN1CCCC1`, for which the cytotoxicity at 10 µM is 51.5%.

For `OCC1(Cc2ccc(Cl)cc2)CCN(Cc2cccnc2)CC1`, the cytotoxicity at 10 µM is -45.6%.

In the case of `NCC1CCN(C2CCN(c3ccc(-c4ccco4)cc3)CC2)C1` (stereo not drawn), the cytotoxicity at 10 µM was found to be 93.9%.

With `Cc1ccccc1-n1cc(-c2ccnc(NC(CO)C(C)C)n2)cn1` (stereo not drawn), the cytotoxicity at 10 µM amounted to 7.12%.

Turning to `Nc1nc2c(c(NC3CCCC3)n1)CCN(C(=O)C1CCOC1)CC2` (stereo not drawn), the cytotoxicity at 10 µM was -129%.

On to `CC(=O)c1ccc(N2CCC(CO)(CCOc3ccccc3)CC2)nc1`, for which the cytotoxicity at 10 µM was determined as 28.1%.

As to `O=C1NCCN1C1CCN(Cc2nc(-c3ccccc3)no2)CC1`, the cytotoxicity at 10 µM stood at 30.3%.

Consider `COc1cc(C(=O)Nc2nc(C)no2)cc(OC)c1Br`, for which the cytotoxicity at 10 µM was -8.78%.

Take `CCc1cccc(N2CCC(NC(=O)c3ccco3)CC2)c1`: the cytotoxicity at 10 µM is -4.38%.

With `Cc1nc(C)n(CC2CN(Cc3nc4ccccc4s3)CCO2)n1` (stereo not drawn), the cytotoxicity at 10 µM was determined as 44.4%.

For `Cc1nnc(N2CC[C@@H](OCC3CC3)[C@@H](Cc3ccccc3)C2)s1`, the cytotoxicity at 10 µM was 14.4%.

As for `Fc1ccc(CN2CCO[C@H]3[C@H](OCc4ccncc4)CC[C@@H]32)cc1`, the cytotoxicity at 10 µM is -26.7%.

`COc1ccc2c(c1)C1(CCNCC1)CC2NC1CC1` (stereo not drawn): the cytotoxicity at 10 µM is -117%.

With `O=C(Cc1ccncc1)N1CCC2(CC1)CC(c1ccccc1)CO2` (stereo not drawn), the cytotoxicity at 10 µM is -86.1%.
